MEKK3 PB1 HTS – raises or lowers MEK5 binding to the human MEKK3 PB1 domain; Q99759; actives 1.4% (n = 290,000); bead-based flow cytometry, Alexa488-MEK5 binding to MEKK3; actives lie on both sides; 0 = blocked by unlabeled MEK5, 100 = vehicle; binding response (% of control), % at 10 µM;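 active means binding response more than 3 SD above or below the average of its plate-row segment, actives on both sides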;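 further: Alexa488 bead fluorescence after subtracting the streptavidin-only scavenger bead signal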
Target sequence (Q99759 whole entry, looked up, the tested form may be a part): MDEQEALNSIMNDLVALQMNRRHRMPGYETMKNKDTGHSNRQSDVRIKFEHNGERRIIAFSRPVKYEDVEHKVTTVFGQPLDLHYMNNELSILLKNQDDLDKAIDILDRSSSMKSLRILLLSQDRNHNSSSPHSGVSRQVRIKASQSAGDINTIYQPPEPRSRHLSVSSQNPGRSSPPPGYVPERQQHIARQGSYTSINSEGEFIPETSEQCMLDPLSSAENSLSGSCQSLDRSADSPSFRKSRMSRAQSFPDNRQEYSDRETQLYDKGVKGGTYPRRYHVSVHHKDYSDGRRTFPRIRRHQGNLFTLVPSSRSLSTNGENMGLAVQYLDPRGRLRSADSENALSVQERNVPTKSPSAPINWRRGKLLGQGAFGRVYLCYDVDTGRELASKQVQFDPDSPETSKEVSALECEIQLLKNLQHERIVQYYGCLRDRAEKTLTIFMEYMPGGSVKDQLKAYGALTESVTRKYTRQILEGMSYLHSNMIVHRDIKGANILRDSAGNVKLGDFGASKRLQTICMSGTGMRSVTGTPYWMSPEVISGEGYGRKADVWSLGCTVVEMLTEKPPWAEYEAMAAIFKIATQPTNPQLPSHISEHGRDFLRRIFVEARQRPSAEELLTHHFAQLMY
GSK3A inh – human GSK-3 alpha kinase inhibition; P49840; ADP-Glo luminescence, 60 min; inhibition, % at 10 µM; actives 0.1% (n = 320,000); AID 2650;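 active means more than half of replicates show inhibition above 20%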;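 further: GST-tagged GSK-3 alpha with peptide substrate and 25 µM ATP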
MEKK2mut PB1 HTS – signal of MEK5 binding to mutant human MEKK2 PB1 domain. bead flow cytometry, Alexa488-MEK5 binding to MEKK2 mutant. percent response, % at 10 µM. actives 0.35% (n = 290,000); in the data active means percent response above about 24%, passing the limit was not always enough
GSK3beta inhib – human GSK3beta kinase inhibition | GST-GSK3beta kinase, ADP-Glo luminescence, 60 min; hits give low values | actives 0.038% (n = 300,000) | activity score (negative = inhibition), % at 10 µM | P49841;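 active means more than half of replicate wells score below -50%, meaning over 50% inhibition versus plate controls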
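Assay system: GST-fused GSK3beta enzyme, cell-free / Medium: Tris pH 7.5 buffer with MgCl2, DTT, BSA, heparin / Also added: peptide substrate plus 25 µM ATP (final) / Compound: 10 µM single point / Timing: kinase reaction with compound 60 min at room temperature / Detection: ADP-Glo luminescence / Benchmarks: DMSO neutral wells and GW8510 at 20 µM as positive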
MEKK2wt PB1 HTS – raises or lowers MEK5 binding to wildtype human MEKK2 PB1 domain. Q9Y2U5. bead flow cytometry, Alexa488-MEK5 binding to MEKK2 WT; actives lie on both sides. actives 1.1% (n = 290,000). binding response (% of control), % at 10 µM. AID 1531; in the data active means binding response below about 67% or above about 130%
STK33 inh – blocks human STK33 kinase activity. purified STK33, MBP phosphorylation, ADP-Glo luminescence. actives 0.073% (n = 320,000). inhibition, % at 10 µM. AID 2661;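 active means inhibition at or above 25%, using the most active replicate where run in duplicate; inactive means inhibition below 25%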
MEKK2wt confirm – raises or lowers MEK5 binding to wildtype human MEKK2, retest | shares compounds with MEKK3 PB1 HTS | bead flow cytometry, Alexa488-MEK5 binding to MEKK2 WT; actives lie on both sides | binding response (% of control), % at 10 µM | actives 2.4% (n = 5,900) | AID 1892; in the data active means binding response below about 16% or above about 210%; inactive means in between
MEKK2mut-MEK5 – signal of MEK5 binding to mutant human MEKK2, retest; actives 2% (n = 5,900); AID 1893; percent response, % at 10 µM; shares compounds with MEKK3 PB1 HTS; bead flow cytometry, Alexa488-MEK5 binding to MEKK2 mutant; in the data active means percent response mostly above about 71%, no sharp cut-off; inactive means mostly below about 38%;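 further: higher means compound restores mutant binding toward wildtype level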
MEKK3-MEK5 inh – confirmation of inhibitors of MEK5 binding to human MEKK3 | shares compounds with MEKK3 PB1 HTS | actives 1.8% (n = 5,900) | binding response (% of control), % at 10 µM | bead flow cytometry, Alexa488-MEK5 binding to MEKK3; hits give low values;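 active means binding response below 72% of control, or above a set upper limit, though filed actives all read lower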
Of the large screens only hits and unclear results are named; the others gave an inactive call (follow-up assays come after a bar, where shown); [ ] = dose if it differs, or a comment. Sampled rows, rich in hits. Any-hit rate of the full collection: about 2.1%.

CS(=O)(=O)Nc1ccc(C2=NN(C(=O)c3ccco3)C(c3ccccc3)C2)cc1 (stereo not given)	none (no result: GSK3A inh, STK33 inh)
O=C1NC(=O)/C(=C/c2ccccn2)S1	none
Cc1nc(-c2ccccn2)nc(SCC(=O)N2CCOCC2)c1Cl	MEKK3 PB1 HTS 129.0 | MEKK2wt confirm inactive | MEKK2mut-MEK5 inactive | MEKK3-MEK5 inh inactive
C=C1CCC(C)C(C)(CCC2=CCOC2=O)C/C=C\C=C/1C(=O)O (stereo not given)	none
CCN(CC)CCNC(=S)Nc1ccc2nc(N3CCN(CC)CC3)cc(C)c2c1	none
COc1cccc(-c2nc(C(=O)NCCCN3CCOCC3)cc3c2[nH]c2ccccc23)c1	none
Cn1c(CCN2CCCCC2)nc2cc(NC(=O)COc3ccc(Cl)cc3)ccc21	none
Cc1ccc(NC(=O)CSc2nnc3ccc(-c4ccncc4)nn23)cc1	none (no result: MEKK3 PB1 HTS, GSK3A inh, MEKK2mut PB1 HTS, MEKK2wt PB1 HTS, STK33 inh)
Cn1cc(C(c2ccccc2OCC(=O)O)c2cn(C)c3ccccc23)c2ccccc21	none
CCN(C(=O)CSc1ncccc1C(=O)OC(C)C)c1cccc(C)c1	MEKK3 PB1 HTS 0.0[inhibitor], MEKK2wt PB1 HTS -3.0[inhibitor] | MEKK2wt confirm inactive | MEKK2mut-MEK5 inactive | MEKK3-MEK5 inh inactive
O=C(CS(=O)(=O)Cc1ccccc1)N1CCN(c2ccccc2F)CC1	none
COc1cc(/C=N/Nc2ccc(Cl)cc2)ccc1OC(=O)c1cccs1	MEKK3 PB1 HTS 46[inhibitor] (no result: GSK3beta inhib) | MEKK2wt confirm inactive | MEKK2mut-MEK5 inactive | MEKK3-MEK5 inh inactive
N#Cc1cccc(Oc2ccc(-c3cnc4ccccc4n3)cc2)c1C#N	MEKK3 PB1 HTS 130.0 (no result: GSK3A inh, STK33 inh) | MEKK2wt confirm inactive | MEKK2mut-MEK5 inactive | MEKK3-MEK5 inh inactive
Cc1onc(C(=O)N2CCN(c3ccccc3F)CC2)c1-c1ccccc1Cl	MEKK3 PB1 HTS 130 | MEKK2wt confirm inactive | MEKK2mut-MEK5 inactive | MEKK3-MEK5 inh inactive
COc1ccc(C(=O)NNC(=O)c2ccc(C)cc2)cc1S(=O)(=O)N1CCCC1	none
CCN(CC)CCNC(=O)c1ccc(NC(=O)c2ccc(COc3ccccc3)cc2)cc1	MEKK2mut PB1 HTS 26, MEKK2wt PB1 HTS 162 (no result: GSK3A inh) | MEKK2wt confirm inactive | MEKK2mut-MEK5 inactive | MEKK3-MEK5 inh inactive
CC[n+]1c(/C=C/c2c[nH]c3ccccc23)ccc2cc(C)ccc21	MEKK2mut PB1 HTS 119 (no result: GSK3A inh, GSK3beta inhib, MEKK2wt PB1 HTS, STK33 inh) | MEKK2wt confirm inactive | MEKK2mut-MEK5 inactive | MEKK3-MEK5 inh inactive
CC(C)(C)N(Cc1ccccc1)C(=O)CN1C(=O)c2ccccc2S1(=O)=O	none (no result: MEKK3 PB1 HTS, MEKK2mut PB1 HTS, GSK3beta inhib, MEKK2wt PB1 HTS)
CCOC(=O)CC(NC(=O)c1cc2cccc(OC)c2oc1=O)c1cccc([N+](=O)[O-])c1 (stereo not given)	MEKK3 PB1 HTS 135.0 | MEKK2wt confirm inactive | MEKK2mut-MEK5 inactive | MEKK3-MEK5 inh inactive
COC(=O)c1ccc(N2CCN(S(=O)(=O)c3ccc(Br)cc3)CC2)c([N+](=O)[O-])c1	MEKK3 PB1 HTS 129 | MEKK2wt confirm inactive | MEKK2mut-MEK5 inactive | MEKK3-MEK5 inh inactive
O=[N+]([O-])c1ccc(C[n+]2cccc3c4ccccc4ccc32)cc1	MEKK2wt PB1 HTS 8.0[inhibitor] | MEKK2wt confirm inactive | MEKK2mut-MEK5 inactive | MEKK3-MEK5 inh inactive
COC(=O)c1cc(NC(=O)c2ccccc2F)cc(C(=O)OC)c1	none
CCc1ccccc1NC(=O)c1ccc(S(=O)(=O)NCC2CCCO2)cc1 (stereo not given)	none (no result: GSK3beta inhib)
CN(C)C(=O)COC(=O)c1cccc(CN2C(=O)c3ccccc3C2=O)c1	MEKK3 PB1 HTS 71.0[inhibitor] | MEKK2wt confirm inactive | MEKK2mut-MEK5 inactive | MEKK3-MEK5 inh inactive
O=C(Cn1nc(CNc2ccc(Cl)cc2)[n+]2c1CCCCC2)c1ccccc1	none
CN(Cc1ccccc1F)C(=O)CCNC(=O)c1ccc(C(C)(C)C)cc1	none (no result: MEKK3 PB1 HTS, MEKK2mut PB1 HTS, GSK3beta inhib, MEKK2wt PB1 HTS)
CS(=O)(=O)Nc1ccc(C2=NN(S(=O)(=O)c3ccccc3)C(c3cccs3)C2)cc1 (stereo not given)	MEKK3 PB1 HTS 7.0[inhibitor] (no result: MEKK2mut PB1 HTS, MEKK2wt PB1 HTS) | MEKK2wt confirm inactive | MEKK2mut-MEK5 inactive | MEKK3-MEK5 inh inactive
Cc1nn2c(C(F)(F)F)c3c(nc2c1-c1ccccc1)CCC3	MEKK3 PB1 HTS 1.0[inhibitor] (no result: MEKK2wt PB1 HTS) | MEKK2wt confirm inactive | MEKK2mut-MEK5 inactive | MEKK3-MEK5 inh inactive
CCCCCCN=CC1=C(O)CC(C)(C)CC1=O	MEKK3 PB1 HTS 0.0[inhibitor], MEKK2wt PB1 HTS 0.0[inhibitor] | MEKK2wt confirm inactive | MEKK2mut-MEK5 inactive | MEKK3-MEK5 inh inactive
CC(C)(Cc1ccccc1)/[N+]([O-])=C\c1ccccc1	none (no result: MEKK3 PB1 HTS, MEKK2mut PB1 HTS, MEKK2wt PB1 HTS)
Cc1ccc2c(c1)c(C)c(C)n2CC(O)Cn1nc(C)cc1C (stereo not given)	MEKK2wt PB1 HTS 39[inhibitor] | MEKK2wt confirm inactive | MEKK2mut-MEK5 inactive | MEKK3-MEK5 inh inactive
CCOc1cccc2sc(N(CCN(C)C)C(=O)c3ccc4c(c3)OCCO4)nc12	none
CCOC(=O)c1c(C)[nH]c(C(=O)NCc2ccco2)c1C	MEKK3 PB1 HTS 143 | MEKK2wt confirm inactive | MEKK2mut-MEK5 inactive | MEKK3-MEK5 inh inactive
CC(C)n1cnc2c(N(C)c3ccccc3)nc(N(CCN(C)C)Cc3ccccc3)nc21	MEKK2wt PB1 HTS 175.0 | MEKK2wt confirm inactive | MEKK2mut-MEK5 inactive | MEKK3-MEK5 inh inactive
Cc1nnc(SCC(=O)NNC(=O)c2ccccc2)n1-c1ccccc1	none
CC(C)OCCCNC(=O)CCN1C(=O)COc2ccccc21	MEKK3 PB1 HTS 1.0[inhibitor], MEKK2wt PB1 HTS -2.0[inhibitor] | MEKK2wt confirm inactive | MEKK2mut-MEK5 inactive | MEKK3-MEK5 inh inactive
COc1ccccc1N1CCN(C(=O)c2ccc3[nH]c4c(c3c2)CCCC4)CC1	MEKK3 PB1 HTS 145.0 | MEKK2wt confirm inactive | MEKK2mut-MEK5 inactive | MEKK3-MEK5 inh inactive
O=c1[nH]ncc(N/N=C\c2ccncc2)c1Cl	MEKK3 PB1 HTS 136.0 | MEKK2wt confirm inactive | MEKK2mut-MEK5 inactive | MEKK3-MEK5 inh inactive
NC(=O)COC(=O)c1ccccc1OCc1ccccc1Cl	MEKK2mut PB1 HTS 457.0, MEKK2wt PB1 HTS 640.0 | MEKK2wt confirm inactive | MEKK2mut-MEK5 inactive | MEKK3-MEK5 inh inactive
CN(C)NC(=O)c1ccsc1NC(=O)c1ccc(S(=O)(=O)N(C)C)cc1	none
Cc1ccc(NC(=O)CN(CCc2ccccc2)S(C)(=O)=O)cc1	none

Bioassay records (PubChem BioAssay)
